Results: ChEMBL document CHEMBL2086328, “¹⁸F-labeled 2-phenylquinoxaline derivatives as potential positron emission tomography probes for in vivo imaging of β-amyloid plaques” (Eur J Med Chem, 2012)

How the values were obtained:
Brain [1] = assay: Ratio of drug level in ICR mouse brain after 2 mins to ICR mouse brain after 60 mins at 370 kBq, iv; type: ADME, organism-based; conditions: in vivo
Procedure, shortened: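 Same intravenous study in ICR mice (370 kBq 18F tracer in saline/10% EtOH, n = 5 per time point). Ratio is brain %ID/g at 2 min divided by brain %ID/g at 60 min post-injection.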

[2] = Binding affinity to beta-amyloid
[3] = Displacement of [125I]IMPY from amyloid beta (1 to 42) after 2 hrs by gamma counting
Procedure, shortened: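 Competition binding against [125I]IMPY (radiochemical purity >95%) on Aβ1-42 aggregates with 1% BSA solution; inhibitor 10^-4–10^-9.5 M; 37 °C, 2 h. Free and bound separated by vacuum filtration on GF/B filters, three PBS washes (0.02 M, pH 7.4, room temperature); filters gamma-counted. Three repeats; IC50 fitted, Ki from Cheng–Prusoff.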

[4] = Lipophilicity, log D of the compound; type: physicochemical; conditions: octanol/water
Procedure, shortened: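 18F tracer (740 kBq) in 3 g n-octanol plus 3 g PBS (0.05 M, pH 7.4). Vortexed 3 min at room temperature, centrifuged 5 min at 3000 rpm; weighed samples from octanol and buffer layers counted.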

Brain [5] = assay: Biodistribution in ICR mouse brain at 370 kBq, iv after 2 mins by gamma counting; type: ADME, organism-based; conditions: in vivo
Procedure, shortened: (§1)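 Male ICR mice (five weeks, 20–22 g), tail-vein injection of 18F tracer in 0.1 mL saline with 10% EtOH. Killed by decapitation at set times, n = 5 per time point. Organs removed, weighed and gamma-counted; %ID/g wet tissue from comparison with diluted aliquots of injected dose; mean ± SD.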

Blood [6] = assay: Biodistribution in ICR mouse blood at 370 kBq, iv after 2 mins by gamma counting; type: ADME, organism-based; conditions: in vivo; procedure, shortened: as §1
Heart [7] = assay: Biodistribution in ICR mouse heart at 370 kBq, iv after 2 mins by gamma counting; type: ADME, organism-based; conditions: in vivo; procedure, shortened: as §1
Liver [8] = assay: Biodistribution in ICR mouse liver at 370 kBq, iv after 2 mins by gamma counting; type: ADME, organism-based; conditions: in vivo; procedure, shortened: as §1
Spleen [9] = assay: Biodistribution in ICR mouse spleen at 370 kBq, iv after 2 mins by gamma counting; type: ADME, organism-based; conditions: in vivo; procedure, shortened: as §1
Lung [10] = assay: Biodistribution in ICR mouse lung at 370 kBq, iv after 2 mins by gamma counting; type: ADME, organism-based; conditions: in vivo; procedure, shortened: as §1
Kidney [11] = assay: Biodistribution in ICR mouse kidney at 370 kBq, iv after 2 mins by gamma counting; type: ADME, organism-based; conditions: in vivo; procedure, shortened: as §1
Bone [12] = assay: Biodistribution in ICR mouse bone at 370 kBq, iv after 2 mins by gamma counting; type: ADME, organism-based, Bone element; conditions: in vivo; procedure, shortened: as §1
Stomach [13] = assay: Biodistribution in ICR mouse stomach at 370 kBq, iv after 2 mins by gamma counting; type: ADME, organism-based; conditions: in vivo; procedure, shortened: as §1
Intestine [14] = assay: Biodistribution in ICR mouse intestine at 370 kBq, iv after 2 mins by gamma counting; type: ADME, organism-based; conditions: in vivo; procedure, shortened: as §1
Blood [15] = assay: Biodistribution in ICR mouse blood at 370 kBq, iv after 10 mins by gamma counting; type: ADME, organism-based; conditions: in vivo; procedure, shortened: as §1
Brain [16] = assay: Biodistribution in ICR mouse brain at 370 kBq, iv after 10 mins by gamma counting; type: ADME, organism-based; conditions: in vivo; procedure, shortened: as §1
Heart [17] = assay: Biodistribution in ICR mouse heart at 370 kBq, iv after 10 mins by gamma counting; type: ADME, organism-based; conditions: in vivo; procedure, shortened: as §1
Liver [18] = assay: Biodistribution in ICR mouse liver at 370 kBq, iv after 10 mins by gamma counting; type: ADME, organism-based; conditions: in vivo; procedure, shortened: as §1
Spleen [19] = assay: Biodistribution in ICR mouse spleen at 370 kBq, iv after 10 mins by gamma counting; type: ADME, organism-based; conditions: in vivo; procedure, shortened: as §1
Lung [20] = assay: Biodistribution in ICR mouse lung at 370 kBq, iv after 10 mins by gamma counting; type: ADME, organism-based; conditions: in vivo; procedure, shortened: as §1
Kidney [21] = assay: Biodistribution in ICR mouse kidney at 370 kBq, iv after 10 mins by gamma counting; type: ADME, organism-based; conditions: in vivo; procedure, shortened: as §1
Bone [22] = assay: Biodistribution in ICR mouse bone at 370 kBq, iv after 10 mins by gamma counting; type: ADME, organism-based, Bone element; conditions: in vivo; procedure, shortened: as §1
Stomach [23] = assay: Biodistribution in ICR mouse stomach at 370 kBq, iv after 10 mins by gamma counting; type: ADME, organism-based; conditions: in vivo; procedure, shortened: as §1
Intestine [24] = assay: Biodistribution in ICR mouse intestine at 370 kBq, iv after 10 mins by gamma counting; type: ADME, organism-based; conditions: in vivo; procedure, shortened: as §1
Blood [25] = assay: Biodistribution in ICR mouse blood at 370 kBq, iv after 30 mins by gamma counting; type: ADME, organism-based; conditions: in vivo, 0.5 h; procedure, shortened: as §1
Brain [26] = assay: Biodistribution in ICR mouse brain at 370 kBq, iv after 30 mins by gamma counting; type: ADME, organism-based; conditions: in vivo, 0.5 h; procedure, shortened: as §1
Heart [27] = assay: Biodistribution in ICR mouse heart at 370 kBq, iv after 30 mins by gamma counting; type: ADME, organism-based; conditions: in vivo, 0.5 h; procedure, shortened: as §1
Liver [28] = assay: Biodistribution in ICR mouse liver at 370 kBq, iv after 30 mins by gamma counting; type: ADME, organism-based; conditions: in vivo, 0.5 h; procedure, shortened: as §1
Spleen [29] = assay: Biodistribution in ICR mouse spleen at 370 kBq, iv after 30 mins by gamma counting; type: ADME, organism-based; conditions: in vivo, 0.5 h; procedure, shortened: as §1
Lung [30] = assay: Biodistribution in ICR mouse lung at 370 kBq, iv after 30 mins by gamma counting; type: ADME, organism-based; conditions: in vivo, 0.5 h; procedure, shortened: as §1
Kidney [31] = assay: Biodistribution in ICR mouse kidney at 370 kBq, iv after 30 mins by gamma counting; type: ADME, organism-based; conditions: in vivo, 0.5 h; procedure, shortened: as §1
Bone [32] = assay: Biodistribution in ICR mouse bone at 370 kBq, iv after 30 mins by gamma counting; type: ADME, organism-based, Bone element; conditions: in vivo, 0.5 h; procedure, shortened: as §1
Stomach [33] = assay: Biodistribution in ICR mouse stomach at 370 kBq, iv after 30 mins by gamma counting; type: ADME, organism-based; conditions: in vivo, 0.5 h; procedure, shortened: as §1
Intestine [34] = assay: Biodistribution in ICR mouse intestine at 370 kBq, iv after 30 mins by gamma counting; type: ADME, organism-based; conditions: in vivo, 0.5 h; procedure, shortened: as §1
Blood [35] = assay: Biodistribution in ICR mouse blood at 370 kBq, iv after 60 mins by gamma counting; type: ADME, organism-based; conditions: in vivo, 1 h; procedure, shortened: as §1
Brain [36] = assay: Biodistribution in ICR mouse brain at 370 kBq, iv after 60 mins by gamma counting; type: ADME, organism-based; conditions: in vivo, 1 h; procedure, shortened: as §1
Heart [37] = assay: Biodistribution in ICR mouse heart at 370 kBq, iv after 60 mins by gamma counting; type: ADME, organism-based; conditions: in vivo, 1 h; procedure, shortened: as §1
Liver [38] = assay: Biodistribution in ICR mouse liver at 370 kBq, iv after 60 mins by gamma counting; type: ADME, organism-based; conditions: in vivo, 1 h; procedure, shortened: as §1
Spleen [39] = assay: Biodistribution in ICR mouse spleen at 370 kBq, iv after 60 mins by gamma counting; type: ADME, organism-based; conditions: in vivo, 1 h; procedure, shortened: as §1
Lung [40] = assay: Biodistribution in ICR mouse lung at 370 kBq, iv after 60 mins by gamma counting; type: ADME, organism-based; conditions: in vivo, 1 h; procedure, shortened: as §1
Kidney [41] = assay: Biodistribution in ICR mouse kidney at 370 kBq, iv after 60 mins by gamma counting; type: ADME, organism-based; conditions: in vivo, 1 h; procedure, shortened: as §1
Bone [42] = assay: Biodistribution in ICR mouse bone at 370 kBq, iv after 60 mins by gamma counting; type: ADME, organism-based, Bone element; conditions: in vivo, 1 h; procedure, shortened: as §1
Stomach [43] = assay: Biodistribution in ICR mouse stomach at 370 kBq, iv after 60 mins by gamma counting; type: ADME, organism-based; conditions: in vivo, 1 h; procedure, shortened: as §1
Intestine [44] = assay: Biodistribution in ICR mouse intestine at 370 kBq, iv after 60 mins by gamma counting; type: ADME, organism-based; conditions: in vivo, 1 h; procedure, shortened: as §1

## CNc1ccc(/C=C/c2ccc(OCCOCCOCC[18F])nc2)cc1 [FLORBETAPIR F 18]
Brain [1]
  Ratio: 3.9
[2]
  Ki: 2.87 nM
[3]
  Ki: 2.9 nM
[4]
  logD: 2.41
Brain [5]
  Drug uptake: 7.33 % ID/g

## CNc1ccc2nc(-c3ccc(OCC[18F])cc3)cnc2c1
Brain [1]
  Ratio: 2.58
[4]
  logD: 3.14
Blood [6]
  Drug uptake: 4.93 % ID/g
Brain [5]
  Drug uptake: 8.17 % ID/g
Heart [7]
  Drug uptake: 6.08 % ID/g
Liver [8]
  Drug uptake: 9.5 % ID/g
Spleen [9]
  Drug uptake: 4.71 % ID/g
Lung [10]
  Drug uptake: 6.38 % ID/g
Kidney [11]
  Drug uptake: 9.37 % ID/g
Bone [12]
  Drug uptake: 2.46 % ID/g
Stomach [13]
  Drug uptake: 1.81 %ID
Intestine [14]
  Drug uptake: 9.63 %ID
Blood [15]
  Drug uptake: 4.68 % ID/g
Brain [16]
  Drug uptake: 5.07 % ID/g
Heart [17]
  Drug uptake: 4.27 % ID/g
Liver [18]
  Drug uptake: 7.8 % ID/g
Spleen [19]
  Drug uptake: 3.87 % ID/g
Lung [20]
  Drug uptake: 4.36 % ID/g
Kidney [21]
  Drug uptake: 5.96 % ID/g
Bone [22]
  Drug uptake: 2.84 % ID/g
Stomach [23]
  Drug uptake: 2.55 %ID
Intestine [24]
  Drug uptake: 12.87 %ID
Blood [25]
  Drug uptake: 5.09 % ID/g
Brain [26]
  Drug uptake: 3.45 % ID/g
Heart [27]
  Drug uptake: 4.28 % ID/g
Liver [28]
  Drug uptake: 5.37 % ID/g
Spleen [29]
  Drug uptake: 3.35 % ID/g
Lung [30]
  Drug uptake: 3.78 % ID/g
Kidney [31]
  Drug uptake: 4.25 % ID/g
Bone [32]
  Drug uptake: 5.73 % ID/g
Stomach [33]
  Drug uptake: 1.84 %ID
Intestine [34]
  Drug uptake: 17.15 %ID
Blood [35]
  Drug uptake: 5.24 % ID/g
Brain [36]
  Drug uptake: 3.17 % ID/g
Heart [37]
  Drug uptake: 4.24 % ID/g
Liver [38]
  Drug uptake: 5 % ID/g
Spleen [39]
  Drug uptake: 3.04 % ID/g
Lung [40]
  Drug uptake: 3.77 % ID/g
Kidney [41]
  Drug uptake: 3.79 % ID/g
Bone [42]
  Drug uptake: 6.2 % ID/g
Stomach [43]
  Drug uptake: 2.5 %ID
Intestine [44]
  Drug uptake: 18.75 %ID

## CNc1ccc(-c2nc3ccc(O)cc3s2)cc1[18F] [FLUTEMETAMOL F 18]
[2]
  Ki: 0.74 nM

## CNc1ccc2nc(-c3ccc(OCCOCCOCC[18F])cc3)cnc2c1
Brain [1]
  Ratio: 3.89
[4]
  logD: 2.79
Blood [6]
  Drug uptake: 5.51 % ID/g
Brain [5]
  Drug uptake: 2.49 % ID/g
Heart [7]
  Drug uptake: 3.21 % ID/g
Liver [8]
  Drug uptake: 14.18 % ID/g
Spleen [9]
  Drug uptake: 2.07 % ID/g
Lung [10]
  Drug uptake: 4.07 % ID/g
Kidney [11]
  Drug uptake: 5.52 % ID/g
Bone [12]
  Drug uptake: 1.49 % ID/g
Stomach [13]
  Drug uptake: 1.55 %ID
Intestine [14]
  Drug uptake: 6.06 %ID
Blood [15]
  Drug uptake: 3.32 % ID/g
Brain [16]
  Drug uptake: 1.44 % ID/g
Heart [17]
  Drug uptake: 1.76 % ID/g
Liver [18]
  Drug uptake: 14.09 % ID/g
Spleen [19]
  Drug uptake: 1.65 % ID/g
Lung [20]
  Drug uptake: 2.4 % ID/g
Kidney [21]
  Drug uptake: 3.91 % ID/g
Bone [22]
  Drug uptake: 1 % ID/g
Stomach [23]
  Drug uptake: 2.81 %ID
Intestine [24]
  Drug uptake: 12.26 %ID
Blood [25]
  Drug uptake: 2.38 % ID/g
Brain [26]
  Drug uptake: 0.83 % ID/g
Heart [27]
  Drug uptake: 1.19 % ID/g
Liver [28]
  Drug uptake: 7.9 % ID/g
Spleen [29]
  Drug uptake: 1.21 % ID/g
Lung [30]
  Drug uptake: 1.76 % ID/g
Kidney [31]
  Drug uptake: 3.27 % ID/g
Bone [32]
  Drug uptake: 1.12 % ID/g
Stomach [33]
  Drug uptake: 3.21 %ID
Intestine [34]
  Drug uptake: 32.83 %ID
Blood [35]
  Drug uptake: 1.54 % ID/g
Brain [36]
  Drug uptake: 0.64 % ID/g
Heart [37]
  Drug uptake: 1.03 % ID/g
Liver [38]
  Drug uptake: 4.89 % ID/g
Spleen [39]
  Drug uptake: 0.94 % ID/g
Lung [40]
  Drug uptake: 1.15 % ID/g
Kidney [41]
  Drug uptake: 1.65 % ID/g
Bone [42]
  Drug uptake: 1.78 % ID/g
Stomach [43]
  Drug uptake: 6.53 %ID
Intestine [44]
  Drug uptake: 39.02 %ID
